These results are taken from PMC7775634 (Cell reports, 2020).

Where a chain is given by its changes, count along the chain named. Numbers in names are those of the source. Ends that are not written are not given here. * marks the point of attachment. Biotin = O=C1N[C@H]2[C@H](CS[C@H]2CCCCC(=O)*)N1; Rhodamine = not defined here

Test [1] concerns Cdc15 phosphostate in cells. Conditions: FK506-treated cells; ref Martín-García et al., 2018; cited from earlier work.
In test [2] the target is T1, Cdc15 F-BAR domain (E30K E152K) (Schizosaccharomyces pombe, UniProt Q09822, E152K/E30K).
T1 sequence (Q09822 19-312 E30K/E152K): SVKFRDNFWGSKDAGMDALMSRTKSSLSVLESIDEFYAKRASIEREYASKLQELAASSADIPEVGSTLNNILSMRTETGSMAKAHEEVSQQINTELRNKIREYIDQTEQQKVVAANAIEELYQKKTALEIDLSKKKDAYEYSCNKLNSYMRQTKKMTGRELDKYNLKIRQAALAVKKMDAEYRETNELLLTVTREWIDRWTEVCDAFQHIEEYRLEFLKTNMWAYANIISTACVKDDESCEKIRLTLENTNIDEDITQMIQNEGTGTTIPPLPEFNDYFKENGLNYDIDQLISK
As to the kind of experiment: Isothermal titration calorimetry. Format: binding, S. pombe. (Isothermal titration calorimetry measures the heat released or taken up as one component is titrated into another.)

The subject of the next test is Cdc15 F-BAR domain. As to the kind of experiment: Binding between purified Cdc15 F-BAR domain and recombinant CN. The arrangement: species or system S. pombe.
A further test deals with Imp2 F-BAR domain. Nature of the test: In vitro binding assay. The arrangement: species or system S. pombe. To be noted: biotin-labeled peptide; streptavidin pull down; SDS-PAGE, Coomassie. In a few lines:
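Biotinylated test peptide (0.10 μM) and purified F-BAR domain (0.05 μM) were mixed with streptavidin resin. Incubation was 1 h at 4°C in 50 mM Tris pH 7.4, 250 mM NaCl, 0.1% NP-40. Resin was washed thoroughly. Bound protein was resolved by SDS-PAGE and stained with Coomassie blue.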

For test [3] the following is noted: phosphorylated; ref Bhattacharjee et al., 2020; cited from earlier work.
In test [4] the target is T2, GFP-Cdc15 F-BAR domain (residues 19-312) (S. pombe, UniProt Q09822 19-312).
T2 sequence (looked up): T1 sequence (Q09822 19-312 E30K/E152K) with K12E, K134E
As to the kind of experiment: recruitment to giant unilamellar vesicles, fluorescence microscopy.

`C=CC[C@@H]1/C=C(\C)C[C@H](C)C[C@H](OC)[C@H]2O[C@@](O)(C(=O)C(=O)N3CCCC[C@H]3C(=O)O[C@H](/C(C)=C/[C@@H]3CC[C@@H](O)[C@H](OC)C3)[C@H](C)[C@@H](O)CC1=O)[C@H](C)C[C@@H]2OC` [FK506]: the Cdc15 phosphostate entry in test [1] is on record as “Cdc15 phosphostate changes”.
The Kd is the equilibrium constant for the complex coming apart. Molecule TPTPSARRTIGPRAPKSKTTY [Cdc12 peptide] returned a Kd in test [2] of 5 µM.
For “recombinant CN: Calcineurin produced by co-expressing Ppb1 as a 6xHis fusion (catalytic subunit), Cnb1 (regulatory subunit), and Cam1 (calmodulin)”, the “binding to purified Cdc15 F-BAR domain” value in the test on Cdc15 F-BAR domain was “did not detect binding”.
“Cdc12 peptide (residues 20–40): Cdc12 (residues 20–40) peptide synthesized with an N-terminal biotin modification, used for binding assays (Biotin-TPTPSARRTIGPRAPKSKTTY)”: in the test with Imp2 F-BAR domain, the “interaction with Imp2 F-BAR domain” value was “did not interact”.

B1: Cdc15 (E30K E152K): Full-length FLAG-Cdc15 (E30K E152K) co-expressed with kinase Pom1 (protein, UniProt Q09822 1-927, looked up, variant E30K E152K)
chain: MEVNGVSQSEAAPYVTKSSVKFRDNFWGSKDAGMDALMSRTKSSLSVLESIDEFYAKRASIEREYASKLQELAASSADIPEVGSTLNNILSMRTETGSMAKAHEEVSQQINTELRNKIREYIDQTEQQKVVAANAIEELYQKKTALEIDLSKKKDAYEYSCNKLNSYMRQTKKMTGRELDKYNLKIRQAALAVKKMDAEYRETNELLLTVTREWIDRWTEVCDAFQHIEEYRLEFLKTNMWAYANIISTACVKDDESCEKIRLTLENTNIDEDITQMIQNEGTGTTIPPLPEFNDYFKENGLNYDIDQLISKAPSYPYSSSRPSASASLASSPTRSAFRPKTSETVSSEVVSSPPTSPLHSPVKPVSNEQVEQVTEVELSIPVPSIQEAESQKPVLTGSSMRRPSVTSPTFEVAARPLTSMDVRSSHNAETEVQAIPAATDISPEVKEGKNSENAITKDNDDIILSSQLQPTATGSRSSRLSFSRHGHGSQTSLGSIKRKSIMERMGRPTSPFMGSSFSNMGSRSTSPTKEGFASNQHATGASVQSDELEDIDPRANVVLNVGPNMLSVGEAPVESTSKEEDKDVPDPIANAMAELSSSMRRRQSTSVDDEAPVSLSKTSSSTRLNGLGYHSRNTSIASDIDGVPKKSTLGAPPAAHTSAQMQRMSNSFASQTKQVFGEQRTENSARESLRHSRSNMSRSPSPMLSRRSSTLRPSFERSASSLSVRQSDVVSPAPSTRARGQSVSGQQRPSSSMSLYGEYNKSQPQLSMQRSVSPNPLGPNRRSSSVLQSQKSTSSNTSNRNNGGYSGSRPSSEMGHRYGSMSGRSMRQVSQRSTSRARSPEPTNRNSVQSKNVDPRATFTAEGEPILGYVIALYDYQAQIPEEISFQKGDTLMVLRTQEDGWWDGEIINVPNSKRGLFPSNFVQTV
modifications: full-length FLAG tag
In the case of B1, the membrane binding result in test [3] was “did not bind membrane”.
Take Rhodamine-TPTPSARRTIGPRAPKSKTTY (reading uncertain) [Rhodamine-Cdc12(aa20-40) peptide]: the binding result in test [4] was “binds”.
